PDI inh: inhibitors of human PDI, primary screen, biochemical, turbidity, single point, plate reader; Protein disulfide-isomerase (Homo sapiens), P07237; PDI insulin aggregation turbidity, A650, 90 min; inhibition, % at 10 µM; 0.052% of 350,000 active;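 active = mean inhibition across replicates of 30% or more, whatever share of single replicates reach that level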
PvdQ inh: P. aeruginosa PvdQ acylase inhibitors, primary screen, biochemical, fluorescence, plate reader and imaging, single point; PvdQ acylase [Pseudomonas aeruginosa LESB58]; purified PvdQ acylase; inhibition, % at 10 µM; 0.063% of 340,000 active; in the data active = inhibition above about 30%, passing the limit was not always enough;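 note: 0% = vehicle neutral wells and 100% = reference inhibitor wells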
VIM-2 inhibitor: VIM-2 metallo-beta-lactamase inhibitors, primary screen, biochemical, epi-absorbance readout, Pseudomonas aeruginosa enzyme | inhibition, % at 5.6 µM | purified VIM-2, nitrocefin hydrolysis, epi-absorbance fluorescence | 0.89% of 290,000 active;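 active = inhibition above the mean of all tested compounds plus 3 SD, cutoff set per screening run, cut at about 7.5% in these data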;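 note: red hydrolysis product quenches plate fluorescence so inhibitors raise well fluorescence; 0% = enzyme with DMSO and 100% = DMSO without enzyme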
ERp5 inh: inhibitors of ERp5-driven insulin aggregation, primary screen, biochemical, turbidity, absorbance 650 nm, single point; 90 min; inhibition, % at 9.99 µM; Protein disulfide-isomerase A6 (Homo sapiens), Q15084; 0.05% of 350,000 active;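 active = mean replicate inhibition above about 25%, with every replicate also reaching it, limit read from the data, passing the limit was not always enough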
Target sequence (Q15084 whole entry, looked up): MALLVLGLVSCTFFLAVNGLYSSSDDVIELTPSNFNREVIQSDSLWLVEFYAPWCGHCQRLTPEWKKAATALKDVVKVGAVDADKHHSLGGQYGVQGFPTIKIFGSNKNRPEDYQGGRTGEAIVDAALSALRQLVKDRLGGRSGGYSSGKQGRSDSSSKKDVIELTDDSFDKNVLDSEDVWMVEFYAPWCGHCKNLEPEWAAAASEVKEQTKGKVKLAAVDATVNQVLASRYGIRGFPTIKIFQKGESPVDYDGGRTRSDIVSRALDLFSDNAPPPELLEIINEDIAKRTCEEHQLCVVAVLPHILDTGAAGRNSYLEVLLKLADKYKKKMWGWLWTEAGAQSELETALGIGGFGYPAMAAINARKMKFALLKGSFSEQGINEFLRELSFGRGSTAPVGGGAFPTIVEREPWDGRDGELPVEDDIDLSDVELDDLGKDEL
PglD DTNB: C. jejuni PglD acetyltransferase inhibitors, primary screen, biochemical, DTNB colorimetric, single point | UDP-N-acetylbacillosamine N-acetyltransferase PglD (Campylobacter jejuni) | purified PglD enzyme, DTNB colorimetric CoA detection | inhibition, % at 12.5 µM | 0.098% of 360,000 active | AID 602405, 2012; in the data active = inhibition above about 16%, passing the limit was not always enough
IMP-1 inh: IMP-1 metallo-beta-lactamase inhibitors, primary screen, biochemical, epi-absorbance readout, Pseudomonas aeruginosa enzyme; AID 1556, 2009; 0.45% of 290,000 active; metallo-beta-lactamase IMP-1 (Pseudomonas aeruginosa); inhibition, % at 5.6 µM; purified IMP-1, nitrocefin hydrolysis, epi-absorbance fluorescence;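 active = inhibition above the mean plus 3 SD of all compounds in the same screening run, cut at about 4.5% in these data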;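 note: 0% = IMP-1 with DMSO and 100% = DMSO wells lacking enzyme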
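Assay system: purified IMP-1; Quantity: IMP-1 0.2 nM before substrate addition; Medium: HEPES buffer pH 7.1 with ZnSO4 and Brij 35; Incubation: 15 min enzyme–compound preincubation, then 25 min nitrocefin reaction, 25 °C; Signal: fluorescence quenching readout, ex 480/em 530 nm; Controls: DMSO with and without IMP-1; Repeats: singlicate testing.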
An asterisk follows results filed as active; x = not tested or not shown. Sampled rows, rich in hits. Any-hit rate of the full collection: about 1%.

SMILES | PDI inh | PvdQ inh | VIM-2 inhibitor | ERp5 inh | PglD DTNB | IMP-1 inh
CN1CCC[C@H]1CCNc1ccc2c(=O)c3ccccc3n(C)c2c1 | 2.7 | -24.3 | x | 0.8 | 0.3 | x
CCOC(=O)c1cc(-c2ccc(N3CCOCC3)cc2)nn1-c1ccccc1C(=O)O | -1.3 | -12.8 | 0.9 | -0.9 | 0.4 | 22.5*
COc1ccc(-c2coc3c(C)c4oc(=O)c(CCC(=O)O)c(C)c4cc23)cc1 | 51.8* | -1.7 | 11.3* | x | 4.6 | -1.0
Oc1c(Br)cc(Br)cc1/C=N/n1c(-c2ccccc2)n[nH]c1=S | 0.1 | -13.3 | -0.7 | 4.4 | 4.7 | 22.1*
C/C=C/c1ccc([C@H]2[C@H](CO)N(C(=O)C3CC3)C23CN(C(=O)NC(C)C)C3)cc1 | x | x | x | -3.4 | x | x
Cc1sc2ncnc(-n3cnc4ccccc43)c2c1C | -6.5 | -8.6 | 0.1 | 5.2 | 2.2 | 7.3*
Cc1c(C)c2cc(Cl)c(O)c(CN3CCCC(C)C3)c2oc1=O (stereo unspecified) | 1.7 | -12.7 | -4.8 | x | -3.0 | -5.7
O=C(c1ccccc1)N1CC(=O)N2[C@H](CO)[C@@H](c3ccc(C#Cc4ccccc4)cc3)[C@H]2C1 | x | x | x | -3.1 | x | x
CCc1ccc(NC(=O)C2CCN(S(=O)(=O)c3cnc[nH]3)CC2)cc1 | 19.4 | -12.5 | 0.3 | 1.6 | 3.1 | 12.1*
CC(=O)Nc1ccc(S(=O)(=O)N[C@@H](C)C(=O)N2CCN(c3ccccn3)CC2)cc1 | -5.0 | -9.4 | x | -3.0 | 0.3 | x
Cc1ccc(-c2ccc([C@H]3[C@@H](CO)N4CCCCN(S(=O)(=O)c5ccccc5C)C[C@H]34)cc2)cc1 | x | x | x | -3.7 | -3.7 | x
Cc1ccc(N/C(CSC(N)=O)=N/S(=O)(=O)c2ccccc2)cc1 | 19.7 | -4.1 | -0.9 | x | -6.1 | 4.8*
Brc1ccc(C2=Nn3c(nnc3-c3ccncc3)SC2)cc1 | x | x | 9.2* | x | x | -2.8
CCOc1ccc(CNC2CCCc3ccccc32)cc1 (stereo unspecified) | 6.1 | 38.4* | 0.8 | 8.2 | x | -1.2
CN(C)c1ccc(/C=C/c2cc[n+]([O-])cc2)cc1 | x | x | 2.1 | x | x | 6.4*
O=C(O)c1ccc(S(=O)(=O)c2ccc(Sc3ccc(C(=O)O)c(C(=O)O)c3)cc2)cc1 | -12.0 | -6.3 | 8.9* | 1.1 | 3.3 | 3.4
COc1cc(COc2ccc3c(C)c(CCC(=O)O)c(=O)oc3c2)cc(OC)c1OC | -0.4 | -2.1 | -1.4 | 2.3 | 2.2 | -1.6
CN(C)C(=O)[C@H]1[C@H](CO)[C@H]2Cn3c(ccc(-c4ccccc4F)c3=O)[C@@H]1N2C(=O)c1ccncc1 | x | x | x | -2.3 | -1.0 | x
CC1=NN(C(=O)c2ccc(C)o2)C(O)(c2ccccc2)C1 (stereo unspecified) | 7.4 | -5.7 | -0.9 | 4.9 | -0.3 | 45.6*
Cc1occc1C(=O)N1CCN(C(c2ccccc2)c2ccccc2)CC1 | -5.2 | -14.4 | -2.1 | x | -0.5 | -3.2
O=S(=O)(c1ccc(F)cc1)N1CCCCN2[C@H](C1)[C@H](c1ccc(C#CC3CCCC3)cc1)[C@@H]2CO | x | x | x | -0.8 | 0.7 | x
COc1ccc(-c2csc(NC(=O)C3CCN(C(=O)c4ccc(F)cc4)CC3)n2)cc1OC | 0.9 | -13.4 | -1.1 | 29.0* | 5.9 | -1.8
COc1ccc(-n2c(-c3cccc(C)c3[N+](=O)[O-])n[nH]c2=S)cc1 | -8.7 | -11.1 | 37.9* | x | x | -1.5
CC(C)NC(=O)N(C)C[C@@H]1Oc2ccc(NC(=O)Cc3cn(C)c4ccccc34)cc2C(=O)N([C@@H](C)CO)C[C@@H]1C | x | x | x | -3.5 | 3.1 | x
CC(C)Cn1c(-c2ccc(F)cc2)n[nH]c1=S | 3.1 | -6.1 | 3.7 | x | x | -0.2
SMILES | PDI inh | PvdQ inh | VIM-2 inhibitor | ERp5 inh | PglD DTNB | IMP-1 inh
C[C@H]1CN([C@@H](C)CO)C(=O)c2cccc(NS(=O)(=O)c3ccccc3)c2O[C@@H]1CN(C)C(=O)Nc1ccc2c(c1)OCO2 | x | x | x | -0.5 | -1.3 | x
Cc1c(O)ccc2c(CC(=O)N[C@@H](Cc3c[nH]c4ccccc34)C(=O)O)cc(=O)oc12 | 59.8* | -4.0 | -1.2 | 1.2 | 8.0 | -2.9
COc1ccc(C(N)c2nccc3cc(OC)c(OC)cc23)cc1OC (stereo unspecified) | -2.6 | -12.6 | 7.8* | x | -4.2 | 2.1
N#Cc1cccc(-c2ccc(C3[C@H]4CNC[C@@H]3N4Cc3ccc(F)cc3)cc2)c1 (stereo partly specified) | x | x | x | -1.2 | x | x
CC1=C(C)CC(C(=O)NC2CCCC2)C(C(=O)O)C1 (stereo unspecified) | 8.0 | -4.9 | -1.8 | 11.5 | -0.9 | -1.7
COC(=O)c1c(C(=O)OC)c(-c2ccc(F)cc2)n2c1CSC2 | -2.3 | -14.9 | 0.0 | 0.8 | 2.0 | -3.4
COc1ccc(Cc2nnc(SCC(=O)NC3(C#N)CCCCC3)n2N)cc1 | 8.5 | 19.6 | x | 25.0* | 4.3 | x
O=C(CSc1nnc(NC(=O)c2ccc(F)cc2)s1)NCc1ccco1 | -7.7 | 0.9 | 11.7* | -11.1 | -5.6 | -1.3
Cc1ccc(S(=O)(=O)N(C)c2nc3ccccc3[nH]c2=S)cc1 | -1.2 | -7.3 | 2.3 | 8.3 | x | 8.7*
O=C(Cc1cc(=O)oc2cc(O)ccc12)N[C@@H](Cc1c[nH]c2ccccc12)C(=O)O | 25.2 | -3.6 | -2.1 | 3.7 | 4.6 | -2.9
CCCC#Cc1ccc2c(c1)O[C@H](CN(C)CCC)[C@@H](C)CN([C@H](C)CO)S2(=O)=O | x | x | x | -2.6 | -0.1 | x
COc1ccc(S(=O)(=O)N(C)C[C@H]2OCCCC[C@H](C)Oc3ccc(NC(=O)Nc4c(C)noc4C)cc3C(=O)N([C@@H](C)CO)C[C@@H]2C)cc1 | x | x | x | 1.6 | -1.6 | x
COc1ccc(Cl)cc1C(=O)OCC(=O)NC(=O)c1cccn1C | -3.6 | 5.8 | 11.3* | x | -6.2 | 3.6
CN1C(=O)CC(Nc2cccc3cccc(N)c23)C1=O (stereo unspecified) | -1.4 | -24.8 | 0.5 | x | x | -4.1
COc1ccc(CN(C)C[C@H]2OCCCC[C@H](C)Oc3ccc(NC(=O)Cc4ccccc4)cc3C(=O)N([C@@H](C)CO)C[C@@H]2C)cc1 | x | x | x | x | 1.1 | x
CC(=O)n1cc([C@@H]2C=C(C(=O)O)O[C@H](OCc3ccc(CO)cc3)C2)c2ccccc21 | 6.4 | -14.1 | 8.8* | 4.9 | -7.2 | -0.9
CCCc1nc2sc3c(SCC(=O)NCc4ccco4)ncnc3c2c2c1CCC2 | 18.3 | -16.8 | 1.4 | x | 0.0 | 14.7*
O=C(NCCCN1CCCC1)c1ccc(CS(=O)(=O)c2c(Cl)cccc2Cl)o1 | -5.9 | -1.7 | -1.7 | 26.2* | -6.4 | -3.0
O=C(C[C@@H]1CC[C@H]2[C@@H](COC[C@H](O)CN2CCc2ccccc2)O1)NCc1ccccc1 | x | x | x | -4.6 | -0.8 | x
CSc1nc(NCC(C)C)c2c3c(sc2n1)CN(C)CC3 | -0.7 | -7.1 | 8.4* | x | -5.8 | -0.3
